Source: PubChem (several laboratories)
Compounds with a hit are over-represented: about 2.7% of the library has one in this group of screens.
p97 inhibitor – blocks human p97 ATPase activity. P55072. recombinant p97 ATPase, Kinase-Glo ATP luminescence, 3 h. inhibition, % at 8 µM. actives 0.42% (n = 220,000). AID 1481; in the data active = inhibition above about 15%;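 note: 0% = DMSO vehicle and 100% = wells lacking enzyme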
PfM18AAP inh – PfM18AAP enzyme inhibition; inhibition, % at 7.35 µM; recombinant PfM18AAP, H-Glu-NHMec fluorogenic cleavage; actives 1.2% (n = 290,000);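 active = inhibition above the campaign mean inhibition over all tested compounds plus 3 SD, cut at about 28% in these data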;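 note: 0% = plate median of test compound wells and 100% = 2 mM ZnCl2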
RBBP9 inhibitor – inhibitors of human serine hydrolase RBBP9; O75884; inhibition, % at 7.94 µM; recombinant RBBP9, FP-Rh probe fluorescence polarization; actives 0.2% (n = 220,000);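 active = inhibition above the campaign mean of all tested compounds plus 3 SD, cut at about 14% in these data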;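 note: plate controls were DMSO wells with RBBP9 for no effect and wells lacking RBBP9 protein for full effect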
Target sequence (O75884 whole entry, looked up): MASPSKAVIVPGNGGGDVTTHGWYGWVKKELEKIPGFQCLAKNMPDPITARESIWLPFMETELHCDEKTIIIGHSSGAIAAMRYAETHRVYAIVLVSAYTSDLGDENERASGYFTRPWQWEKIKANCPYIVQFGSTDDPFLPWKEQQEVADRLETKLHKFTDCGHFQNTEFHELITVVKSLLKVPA
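System: RBBP9 protein / Buffer or medium: Tris/NaCl buffer pH 8.0 with 0.1% Pluronic / Probe or stimulus: Serine-hydrolase probe FP-Rh, 375 nM pre-mixing / Dosing: 7.94 µM single dose, 0.794% DMSO / Times: enzyme-compound preincubation 30 min, then probe labeling 45 min, 25 °C / Technique: fluorescence polarization (mP), excitation 525 nm, emission 598 nm / Replication: singlicate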
L929 necroptosis – blocks zVAD induced death of L929 cells; L929 zVAD necroptosis rescue, ATP luminescence, 24 h; with zVAD 60 µM; viability rescue, % at 10 µM; actives 0.38% (n = 220,000);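 active = activation, scaled between plate controls, above about 75%, limit read from the data; inactive = activation under that limit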;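 note: 0% = zVAD with DMSO and 100% = DMSO alone without zVAD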
TNF death inh – inhibitors of TNF-alpha induced necroptosis in Jurkat FADD-/- cells; actives 0.068% (n = 220,000); Jurkat FADD-/- TNF necroptosis rescue, ATP luminescence, 24 h; 0 = TNF only, 100 = no-TNF cells; activation (protection from cell death), % at 10 µM;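 active = activation, meaning protection from cell death, of at least 50% relative to plate controls; inactive = activation below 50%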;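 note: necroptosis triggered by 40 ng/mL TNF-alpha added together with compound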
Wee1 degr inh – human Wee1 degradation inhibition, primary screen; HeLa Luc-Wee1K328M stability, luciferase luminescence; 100% = proteasome inhibitor MG132 effect; reporter increase, % at 5 µM; actives 1.2% (n = 220,000);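 active = activation above the mean of all tested compounds plus 3 SD, set per screening run, cut at about 8.8% in these data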;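 note: cells exposed to compound for 20 h before luminescence read; 0% = DMSO alone and 100% = MG132 at 30 µM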
Wee1 stab conf – human Wee1 degradation inhibition, confirmation; shares compounds with Wee1 degr inh; HeLa Luc-Wee1K328M degradation, luminescence; vehicle 0%, proteasome-blocked wells 100%; activation, % at 5 µM; actives 4% (n = 1,100); AID 1410; in the data active = activation above about 8.9%
Active calls of the source: *; x = no result shown.

SMILES | p97 inhibitor | PfM18AAP inh | RBBP9 inhibitor | L929 necroptosis | TNF death inh | Wee1 degr inh | Wee1 stab conf
Clc1cccc(Cl)c1CNc1ccc(N2CCCC2)cc1 | 2.0 | 14.9 | 1.8 | -0.4 | -8.6 | 6.1 | x
COC(=O)/C=C1\N/C(=N\c2nc(C)cc(C)n2)N(c2ccc(C)c(C)c2)C1=O | -0.1 | -10.4 | -4.7 | -0.3 | -2.4 | 0.2 | x
O=S(=O)(C/C(=C/CO)S(=O)(=O)c1ccccc1)c1ccccc1 | 7.2 | -11.4 | -9.1 | 6.0 | -9.2 | 13.2* | 8.8*
Nc1nccc(-c2cc(-c3ccc(Cl)cc3Cl)no2)n1 | -10.7 | -3.0 | -7.8 | -1.9 | -29.2 | 10.1* | x
O=C(CCNS(=O)(=O)c1cccs1)N1CCc2ccccc2C1 | 5.3 | 5.1 | -5.1 | 0.1 | -2.6 | 18.8* | 1.4
CCOC(=O)C1CCCc2c1[nH]c1ccc(Cl)cc21 (centres undefined) | 0.6 | 15.4 | 4.0 | 4.6 | 1.6 | 0.9 | x
Cc1ccc(-n2c(COc3ccccc3)n[nH]c2=S)cc1 | 1.7 | 13.0 | -1.5 | -0.1 | 1.6 | -2.0 | x
COc1cc(NC(C)=O)ccc1-c1cc2ccccc2oc1=O | -0.8 | 0.4 | -5.3 | 3.7 | 0.4 | 14.6* | -0.1
CCCCn1c(N)c(N(CC)C(=O)c2cc(OC)cc(OC)c2)c(=O)[nH]c1=O | 4.2 | 1.9 | -6.3 | 3.8 | -0.5 | 11.3* | -3.3
CC(C)C1OC2(C)OC(=N)C1(C#N)C(C#N)(C#N)C2c1ccccc1 (centres undefined) | -0.3 | -1.1 | 4.5 | 12.5 | 0.0 | 17.2* | -2.5
O=c1cc(CSc2ccccc2)[nH]c(=S)[nH]1 | 1.6 | 2.8 | 4.0 | 0.1 | -2.7 | 0.0 | x
COCc1cc(=O)n2[nH]cc(-c3ccsc3)c2n1 | x | 3.5 | x | x | x | x | x
O=c1cc(Nc2ccc3c(c2)OCCO3)[nH]c(=O)n1C1CCCCC1 | 3.2 | -3.2 | -0.3 | 3.1 | -8.7 | 10.9* | 11.3*
Cc1ccc(OCC(=O)NCCNC(=O)c2cccnc2)cc1C | x | 8.1 | x | x | x | x | x
COc1cccc(CNCc2cccnc2)c1OCc1ccccc1 | 1.3 | 2.3 | 6.0 | -1.7 | 1.7 | 12.8* | -1.1
COc1ccccc1-n1cnnc1SCC(=O)Nc1nc(C)c(Cl)cc1Cl | 5.2 | -0.1 | -0.8 | 0.0 | 0.2 | 12.7* | 3.2
COc1ccc(N(CC(=O)Nc2cccc(SC)c2)S(C)(=O)=O)cc1 | 3.6 | -5.0 | 0.8 | 0.6 | 3.1 | 9.2* | x
COc1ccc(NC(=O)Cn2nnc(-c3ccccc3NC(=O)c3cccs3)n2)cc1 | 9.5 | 0.4 | 1.1 | 5.2 | -6.2 | -1.1 | x
C=CCNC(=S)NNc1nc(Nc2ccccc2)nc(N2CCCCC2)n1 | 5.0 | 23.4 | -10.5 | -0.9 | 0.6 | 11.3* | 0.7
COc1ccc(NS(=O)(=O)c2cc(NC(=O)c3ccccc3F)ccc2N2CCCC2)cc1 | 5.0 | 20.0 | 2.9 | 0.0 | 2.0 | 13.6* | -2.0
CCOC(=O)C(Cc1ccccc1)NC(=O)Cn1nnc(-c2ccc(SC)cc2)n1 (centres undefined) | -3.0 | 2.3 | 2.8 | 0.1 | -1.3 | 13.0* | 4.4
O=C(NCCc1cccc(Cl)c1)c1cccs1 | -5.7 | -0.3 | -9.7 | 0.1 | 1.0 | 1.4 | x
CC(=O)N1CCN(Cc2nc3cc(NC(=O)c4cccc(Br)c4)ccc3n2C)CC1 | 6.8 | -1.5 | -5.8 | -0.1 | -4.7 | -0.8 | x
Cc1ccc(NC(=O)CSc2nc3[nH]ncc3c(=O)[nH]2)c(C)c1 | -0.6 | 24.2 | -5.3 | 0.2 | -1.0 | 1.1 | x
CCOC(=O)/C(C#N)=C1\CCCN1CC(N)=S | 4.6 | 30.8* | 5.0 | 0.6 | 1.0 | 1.1 | x
SMILES | p97 inhibitor | PfM18AAP inh | RBBP9 inhibitor | L929 necroptosis | TNF death inh | Wee1 degr inh | Wee1 stab conf
Cc1nc2sc(C(c3ccc(C(C)C)cc3)N3CCN(CCO)CC3)c(O)n2n1 (centres undefined) | -4.1 | 13.9 | 8.1 | -1.2 | 1.0 | 23.6* | 2.4
COc1ccc(N(CC(=O)Nc2ccc(S(=O)(=O)N3CCCCC3)cc2)S(C)(=O)=O)cc1OC | 1.4 | -1.7 | 11.0 | 0.1 | -3.5 | 24.0* | 0.0
CCOC(=O)C1CCN(C(=O)c2oc3ccc(S(=O)(=O)N4CC(C)CC(C)C4)cc3c2C)CC1 (centres undefined) | -2.3 | -11.2 | -6.1 | 0.5 | -2.8 | 10.9* | -2.1
O=C(O)CC1NC(=S)N(c2ccccc2)C1=O (centres undefined) | 2.5 | 5.8 | -3.4 | -0.3 | 0.1 | -2.0 | x
Cc1nc2ccccc2n1CCN1CCOCC1 | 3.0 | 3.6 | -2.9 | -0.4 | 0.4 | 11.6* | -0.7
CN(C)C(CNc1ncnc2sc3c(c12)CCCCC3)c1ccco1 (centres undefined) | -8.8 | 1.7 | -2.1 | 0.8 | 0.8 | 34.5* | 4.9
COc1ccc(NC(=O)c2ccc(-c3csc(C)n3)cc2)cc1 | x | -2.4 | x | x | x | x | x
CCOC(=O)C1CCCN(C(=S)Nc2ccc(OC)cc2)C1 (centres undefined) | -4.3 | -7.9 | -8.0 | 0.5 | -0.3 | -3.5 | x
CC(=O)Nc1nc(C)c(CCC2OCCO2)c(=O)[nH]1 | -0.2 | -5.9 | -8.8 | -0.3 | -0.8 | 11.0* | -0.5
Cc1cc(N2CCCC2)nc(N2C3CCC2CC(O)(c2ccc(F)cc2)C3)n1 (centres undefined) | -1.1 | -6.0 | 1.6 | 0.7 | 0.8 | 16.4* | -3.0
Cc1nn(C(C)C(=O)NC(C)CCc2ccccc2)c(=O)c2cc3occc3n12 (centres undefined) | x | 4.2 | x | x | x | x | x
CCOc1ccc(Cc2noc3c2C(=O)CCC3)cc1OCC | -8.6 | -17.2 | -12.0 | 0.3 | 2.5 | 17.1* | 2.3
CCOCCCNC(=S)N1C2CCC1CC(NC(=O)NC13CC4CC(CC(C4)C1)C3)C2 (centres undefined) | 2.9 | 0.9 | 9.0 | -0.2 | -3.5 | 11.6* | 4.8
O=C(Nc1ccc(N2CCN(C(=O)c3ccccc3)CC2)c(Cl)c1)c1ccc(Br)o1 | 0.6 | -3.2 | -9.6 | 10.5 | -6.7 | 0.4 | x
CC1CN(c2ccccc2)CCN1Cc1nc(Cc2ccccc2)no1 (centres undefined) | -1.7 | -9.1 | -5.0 | 2.9 | 1.8 | -3.5 | x
O=C(CSc1nnc2c(n1)[nH]c1ccccc12)Nc1cccc(S(=O)(=O)N2CCOCC2)c1 | 2.5 | 1.9 | -4.0 | -1.0 | -5.5 | 3.3 | x
COC(=O)N/N=C/c1ccc(Oc2ccccc2)cc1 | -4.3 | -7.3 | -1.1 | 0.0 | -1.1 | 4.2 | x
CCOC(=O)Cc1nnc(NC(=O)c2ccccc2OCC)s1 | -6.3 | 3.2 | -11.4 | 4.8 | 1.8 | -0.3 | x
COc1ccc2[nH]c(CN3CCN(C(C)C)C(CCO)C3)c(C)c2c1 (centres undefined) | 2.1 | -5.3 | -3.2 | 0.9 | 2.1 | 19.8* | 2.2
CCOc1cc(/C=C2\C(=O)ON=C2C)ccc1OCc1ccccc1 | 3.0 | 9.4 | 5.4 | 0.4 | -3.8 | 17.8* | 1.2
